RGS4 act – RGS4 potentiators or activators, primary screen, cell-based, HEK293 M3R inducible RGS4, calcium flux; carbachol calcium flux Fluo4; active compounds read low; B-score at 10 µM; hit rate 0.92% among 310,000;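 active = B-score of the integrated calcium signal more than 4 SD below the library mean, with starting fluorescence not abnormally high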;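 note: negative B-score means reduced calcium response which marks RGS4 activation or potentiation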
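Material: Inducible-RGS4 HEK293 cells carrying M3 receptor; also added: carbachol at ECmax as muscarinic agonist stimulus; incubation: compound preincubation 20 min at room temperature before agonist; signal: Fluo4-AM (2 µM) calcium-flux fluorescence, kinetic read; measure: integrated calcium ratio converted to B score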
MrgX1 antagonist – antagonists of human MrgX1 receptor, primary screen, HEK293 cells, Fluo-4 calcium flux; BAM8-22 antagonism; active compounds read low; B-score at 10 µM; hit rate 1.3% among 310,000; Mas-related G-protein coupled receptor member X1 (Homo sapiens), Q96LB2; AID 588676, 2011;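 active = calcium-response B-score plate-corrected more than 3 library SD below zero, starting fluorescence within 5 deviations, no agonist response on first addition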;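 note: peak minus trough fluorescence over baseline after final BAM8-22 challenge near maximal dose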
RGS4 block – RGS4 inhibitors, primary screen, cell-based, HEK293 M3R inducible RGS4, calcium flux; Regulator of G-protein signaling 4 (Homo sapiens), P49798; Fluo-4 calcium flux; active compounds read high; triggered by carbachol at its EC20; B-score at 10 µM; hit rate 0.45% among 310,000; AID 463165, 2010;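 active = B-score, a plate-corrected calcium signal, over three deviations above library mean, with baseline fluorescence within five deviations of library mean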;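 note: RGS4 expression induced by doxycycline in cells with stable M3 receptor; B-score is computed from the integrated fluorescence ratio over baseline after carbachol; higher B-score means a larger calcium signal and so more RGS4 inhibition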
Target sequence (P49798 whole entry, looked up): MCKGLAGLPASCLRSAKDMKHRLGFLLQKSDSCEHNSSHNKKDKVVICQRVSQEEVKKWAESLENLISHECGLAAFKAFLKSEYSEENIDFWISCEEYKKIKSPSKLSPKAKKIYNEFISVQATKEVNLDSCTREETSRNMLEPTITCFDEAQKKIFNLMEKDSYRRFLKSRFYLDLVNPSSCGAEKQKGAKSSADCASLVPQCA
MrgX1 allo act – positive allosteric modulators of MrgX1, primary screen, HEK293 cells, Fluo-4 calcium flux. Mas-related G-protein coupled receptor member X1 (Homo sapiens), Q96LB2. FDSS; active compounds read high. B-score at 10 µM. hit rate 0.63% among 310,000. AID 588675, 2011;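 active = plate-corrected calcium response at least 3 library SD above typical, normal starting fluorescence, not activating the receptor alone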;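 note: compound read alongside a low EC10 to EC30 dose of BAM8-22 agonist; peak minus trough fluorescence over baseline measured at the second addition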
MrgX1 ag – agonists of human MrgX1 receptor, primary screen, HEK293 cells, Fluo-4 calcium flux; Mas-related G-protein coupled receptor member X1 (Homo sapiens), Q96LB2; Fluo-4 calcium fluorescence, agonist mode; active compounds read high; B-score at 10 µM; hit rate 0.44% among 310,000;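 active = calcium response B-score plate-corrected fluorescence ratio at least 3 library SD, with starting fluorescence B-score inside 5 SD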
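Material: HEK293 cells stably expressing human MrgX1 receptor | Quantity: 15,000 cells per well | Times: Cells plated overnight, dye loaded 0.5 h 37 °C, 0.5 h room temperature | Measured by: Kinetic Fluo-4 NW fluorescence of intracellular calcium | Control set: Positive and negative controls per plate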
PHOSPHO1 inh – PubChem AID 1565 | Phosphoethanolamine/phosphocholine phosphatase (Homo sapiens), Q8TCT1 | hit rate 1.1% among 290,000 | inhibition, % at 13.3 µM | recombinant PHOSPHO1, absorbance phosphatase assay; in the data active = inhibition above about 60%
Target sequence (Q8TCT1 whole entry, looked up): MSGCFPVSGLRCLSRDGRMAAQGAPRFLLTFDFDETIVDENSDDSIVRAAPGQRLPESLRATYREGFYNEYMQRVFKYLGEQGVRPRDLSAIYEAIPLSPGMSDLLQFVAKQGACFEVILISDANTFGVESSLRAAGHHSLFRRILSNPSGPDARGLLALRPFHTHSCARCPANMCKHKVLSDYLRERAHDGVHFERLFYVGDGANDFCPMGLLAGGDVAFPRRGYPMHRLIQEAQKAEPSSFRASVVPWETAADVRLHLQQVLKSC
MrgX1 PAM conf – MrgX1 positive allosteric modulators, duplicate retest, confirmation, HEK293 cells, Fluo-4 calcium flux; shares compounds with MrgX1 allo act; Fluo-4 calcium fluorescence, FDSS; activation (ratio percentage), % at 10 µM; hit rate 13% among 1,200;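 active = ratio at least 3 SD above the weak peptide control, stable starting fluorescence, no direct agonism earlier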;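 note: compound followed by low BAM8-22 agonist challenge near EC20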
HEK293 Ca flux – nonspecific calcium signal in parental HEK293, confirmation, counter-screen for MrgX1 antagonist project, parental HEK293 cells, Fluo-4 calcium flux. shares compounds with MrgX1 antagonist. Fluo-4 calcium fluorescence, FDSS. fluorescence ratio F(max-min)/F0 at 10 µM. hit rate 2% among 4,000. AID 624111, 2012;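 active = duplicate-averaged calcium fluorescence ratio at least three times the standard deviation of buffer wells, a nonspecific response in parental cells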
HEK293 Ca counter – calcium response in parental HEK293 cells, primary screen, counter-screen for MrgX1 allosteric activator project, cell-based, Fluo-4 calcium flux, duplicate | fluorescence ratio F(max-min)/F0 at 10 µM | Fluo-4 fluorescence ratio; active compounds read high | hit rate 0.4% among 4,000 | shares compounds with MrgX1 antagonist;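 active = calcium fluorescence ratio, averaged over duplicates, at least 3 SD of the buffer-well ratio, meaning a nonspecific response in receptor-free cells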;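 note: untransfected parental HEK293 lacking MrgX1 used as counterscreen for MrgX1 allosteric activators; fluorescence change taken during the second addition on a kinetic imager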
HEK293 Ca cntr2 – calcium response in parental HEK293 cells, primary screen, counter-screen for MrgX1 agonist project, cell-based, Fluo-4 calcium flux, duplicate, agonist mode; shares compounds with MrgX1 antagonist; Fluo-4 calcium fluorescence (FDSS); active compounds read high; fluorescence ratio F(max-min)/F0 at 10 µM; hit rate 8.7% among 4,000; AID 624115, 2012;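 active = calcium fluorescence ratio at least three times the spread of buffer wells, meaning a non-specific response in parental cells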
A number is an active result; - = inactive; . = not tested or not shown. Sampled rows, rich in hits. Any-hit rate of the full collection: about 4.5%.

SMILES	RGS4 act	MrgX1 antagonist	RGS4 block	MrgX1 allo act	MrgX1 ag	PHOSPHO1 inh	MrgX1 PAM conf	HEK293 Ca flux	HEK293 Ca counter	HEK293 Ca cntr2
COc1nc(NCCc2ccc(OC)c(OC)c2)nc(OC)n1	-	-	-	-	-	-	.	.	.	.
CCc1ccc(N(CC(=O)NCc2ccco2)C(=O)CCC(=O)Nc2ccccn2)cc1	-	-	-	-	-	-	.	.	.	.
COc1ccc(OCc2n[nH]c(=S)n2Cc2ccco2)cc1	-	-	-	-	-	-	.	.	.	.
Cc1cc(C)c(C#N)c(Sc2ccc(N)cc2)n1	-	-	-	12	-	-	-	-	-	-
O=C(Nc1nc(-c2ccccc2)ns1)c1cccs1	-	-	-	7.5	-	-	2.7%	-	-	-
COc1ccccc1Nc1nc(-c2sc(NC(=O)c3cccc(Cl)c3)nc2C)cs1	-	-	-	-	-	-	.	.	.	.
COc1ccccc1C(=O)Nc1ccc2c(c1)nc(CCNC(=O)c1ccco1)n2C	-	-	-	-	-	-	.	.	.	.
Cc1ccccc1OCC(=O)N/N=C1\CC(=O)CC(C)(C)C1	-	-	-	-	-	-	.	.	.	.
COC(=O)c1ccc(OCCCCN2CC(C)OC(C)C2)cc1 (stereo not drawn)	-	-	-	10	-	-	-	-	-	-
Clc1ccc(-c2cc3ccccc3nc2N2CCOCC2)cc1	-	-	-	11	-	-	-	-	-	-
CC(=O)NCCn1c(SCc2cccc([N+](=O)[O-])c2)nc2ccccc2c1=O	-	-	-	-	-	-	.	.	.	.
CCCCOc1ccccc1NC(=O)CSc1nnnn1C(C)(C)C	-	-	-	22	-	-	-	-	-	-
COc1ccccc1-n1cc(-c2ccccc2)c2c(=S)nc[nH]c21	-	-	-	16	-	-	-	-	-	-
Cc1sc2ncnc(NCC(C)(C)N3CCOCC3)c2c1C	-	-	-	8.7	-	-	-	-	-	-
Cc1cnc(C(=O)NC2CC(C)(C)Cc3c2cnn3-c2cccc(F)c2)cn1 (stereo not drawn)	-	-	-	7.8	-	-	-	-	-	-
Cc1n[nH]c(C)c1S(=O)(=O)N1CCC(C(=O)Nc2cccc(F)c2)CC1	-	-	-	-	-	-	.	.	.	.
Cc1cc2ccccc2nc1SCC(=O)N1c2ccccc2CC1C (stereo not drawn)	-	-	-	-	-	-	.	.	.	.
C=CCn1c(=O)/c(=C2/Sc3ccccc3N2CC)s/c1=C1/C(=O)NN=C1C	-	-	-	-	-	-	.	.	.	.
O=C(c1cc(COc2c(F)cccc2F)on1)N1CCC(c2ccccc2Cl)C1 (stereo not drawn)	-	-	-	-	-	-	.	.	.	.
COc1ccc(OC)c(N(CC(=O)N2CCN(c3cc(Cl)ccc3C)CC2)S(C)(=O)=O)c1	-	-	-	29	-	-	93%	-	-	54
CC1(C)CC(=NNC(=O)c2n[nH]c3c2CCC3)CC(C)(C)N1	-	-	-	-	-	-	.	.	.	.
CCn1c(SCC(=O)N2CCCCC2C)nnc1-c1ccco1 (stereo not drawn)	-	-	-	-	-	-	.	.	.	.
CNc1nc(CC(C)=O)ns1	-	-	-	-	-	-	.	.	.	.
COc1ccccc1C(=O)NCC1(c2ccccc2)CCCC1	-	-	-	-	-	-	.	.	.	.
Cc1ccc(S(=O)(=O)c2c(C)nn(C(C)(C)C)c2OC(=O)C(C)C)cc1	-	-	-	12	-	-	-	-	-	-
SMILES	RGS4 act	MrgX1 antagonist	RGS4 block	MrgX1 allo act	MrgX1 ag	PHOSPHO1 inh	MrgX1 PAM conf	HEK293 Ca flux	HEK293 Ca counter	HEK293 Ca cntr2
CC(C)=CCc1c(C)nc2ccccc2c1C(=O)O	-	-	-	11	-	-	-	-	-	-
Cc1cn(CCOc2ccc(Cl)cc2)c(=O)[nH]c1=O	-	-	-	-	-	-	.	.	.	.
COC(=O)[C@@H](Cc1c[nH]c2ccccc12)NC(=O)c1cc(=O)[nH]c2ccccc12	-	-	-	-	-	-	.	.	.	.
O=c1oc(-c2ccccc2)nc2sc3c(c12)CCCC3	-	-	-	13	-	-	-	-	-	-
COC(=O)CN1C(=O)C2(C(C#N)=C(N)Oc3c2c(C)nn3-c2ccccc2)c2ccccc21 (stereo not drawn)	-	-	-	7.4	-	-	-	-	-	-
C=CCn1c(C)cc(-c2csc(NC)n2)c1C	.	.	.	.	.	-	.	.	.	.
CC(C)c1ccc(NC(=O)c2ccccc2NC(=O)C2CC=CCC2C(=O)O)cc1 (stereo not drawn)	-	-	-	-	-	-	.	.	.	.
Cc1sc2nc(-c3ccc(Br)cc3)oc(=O)c2c1C	-	-	-	6.6	-	-	-	-	-	-
CC1=C(C(=O)Nc2ccccc2C(F)(F)F)C(c2sccc2C)NC(=S)N1 (stereo not drawn)	-	-	-	-	-	-	.	.	.	.
COc1ccc(CC(=O)NC(=S)Nc2cccc(CO)c2)cc1	-	-	-	7.2	-	.	-	-	-	-
O=C(c1ccc(S(=O)(=O)N2CCCC2)cc1)N1CCCCC1	-	-	-	-	-	.	.	.	.	.
CCOc1ccc(CCNC(=O)C2=C(C)C(=O)OC23CCCCC3)cc1OCC	-	-	-	-	-	-	.	.	.	.
CCCCOCCCN1CC(=O)N2C(C)c3[nH]c4ccccc4c3C[C@H]2C1=O (stereo partly drawn)	-	-	-	7.5	-	-	-	-	-	-
Nc1ccc(-c2nc3ccc([N+](=O)[O-])cc3[nH]2)cc1	-	-	-	-	-	-	.	.	.	.
CCOc1ccc(N(CC(=O)Nc2ccccc2Cl)S(C)(=O)=O)cc1	-	-	-	-	-	-	.	.	.	.
CC1(C(=O)N/N=C/c2c(F)c(F)c(F)c(F)c2F)CC1(Cl)Cl (stereo not drawn)	-	-	-	20	-	.	-	-	-	-
COc1ccc(N/C(C)=C/C(=S)Nc2ccccc2)cc1	-	-	-	27	-	-	-	-	-	-
Cc1cc(N2CCN(C)CC2)nc2ccc(NC(=S)N3CCC4(CC3)OCCO4)cc12	-	-	-	7.4	-	-	-	-	-	-

Source: PubChem BioAssay (several laboratories)
